{
  "source": "ChEMBL document CHEMBL2163344",
  "about": "“Immunomodulatory properties of novel nucleotide oligomerization domain 2 (nod2) agonistic desmuramyldipeptides” (J Med Chem, 2012)",
  "type_in_all_cases": "functional, cell-based",
  "key": {"[1]": {"target": "T1, Toll-like receptor 7 (Homo sapiens) (UniProt Q9NYK1)", "T1 sequence (whole entry)": "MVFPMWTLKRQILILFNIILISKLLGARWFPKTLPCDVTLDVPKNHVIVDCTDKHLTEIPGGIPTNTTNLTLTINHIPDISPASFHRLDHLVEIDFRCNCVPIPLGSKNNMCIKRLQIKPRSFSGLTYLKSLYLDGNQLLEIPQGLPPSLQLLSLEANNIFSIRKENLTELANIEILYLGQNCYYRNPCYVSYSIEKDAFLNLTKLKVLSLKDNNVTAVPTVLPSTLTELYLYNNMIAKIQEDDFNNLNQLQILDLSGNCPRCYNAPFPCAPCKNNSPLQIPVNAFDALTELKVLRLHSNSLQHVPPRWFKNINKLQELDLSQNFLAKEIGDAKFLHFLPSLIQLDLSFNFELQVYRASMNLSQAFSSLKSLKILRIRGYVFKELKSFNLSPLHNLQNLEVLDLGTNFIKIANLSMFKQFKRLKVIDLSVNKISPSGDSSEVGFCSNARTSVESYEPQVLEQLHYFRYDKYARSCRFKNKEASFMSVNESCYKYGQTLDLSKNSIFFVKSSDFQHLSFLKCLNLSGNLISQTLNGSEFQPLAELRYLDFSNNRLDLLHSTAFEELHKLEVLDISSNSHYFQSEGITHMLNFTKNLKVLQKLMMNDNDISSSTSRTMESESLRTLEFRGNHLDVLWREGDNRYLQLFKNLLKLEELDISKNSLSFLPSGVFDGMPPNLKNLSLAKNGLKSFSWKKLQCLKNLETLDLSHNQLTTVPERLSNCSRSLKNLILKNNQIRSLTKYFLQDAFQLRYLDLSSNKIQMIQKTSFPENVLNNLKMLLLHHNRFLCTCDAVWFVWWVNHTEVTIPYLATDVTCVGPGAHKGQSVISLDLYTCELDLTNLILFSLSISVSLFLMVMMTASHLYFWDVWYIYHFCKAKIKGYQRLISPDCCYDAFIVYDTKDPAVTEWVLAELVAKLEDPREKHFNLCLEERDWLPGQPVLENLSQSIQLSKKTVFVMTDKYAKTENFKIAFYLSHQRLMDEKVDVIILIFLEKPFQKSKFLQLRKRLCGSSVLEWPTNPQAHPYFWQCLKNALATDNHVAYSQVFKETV", "experiment": "Agonist activity at human TLR7 expressed in Ramos blue cells assessed as stimulation of NF-kB/AP-1 activity at 20 uM incubated for 18 hrs using quanti blue assay based SEAP reporter gene assay", "method_in_brief": "(§1)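 Ramos-Blue control cells (TLR3/7/9 and Nod1, no Nod2; stable NF-κB/AP-1-inducible SEAP reporter) at 1 × 10^6 cells/mL, exposed 18 h to 20 μM compound. SEAP in supernatant read with QUANTI-Blue reagent (3 h, 37 °C), absorbance 640 nm; activity compared with untreated cells.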"}, "[2]": {"system": "PBMC", "experiment": "Immunomodulatory activity in human PBMCs assessed as increase in PMA/ionomycin-induced IL8 release at 20 uM incubated for 18 hrs by multiplexed cytokine assay"}, "[3]": {"system": "PBMC", "experiment": "Immunomodulatory activity in human PBMCs assessed as increase in PMA/ionomycin-induced TNFalpha release at 20 uM incubated for 18 hrs by multiplexed cytokine assay", "method_in_brief": "(§2)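 Ficoll-isolated human PBMC, 1 × 10^6 cells per well, treated with 20 μM compound (DMSO ≤0.1%) plus PMA 3.33 ng/mL and ionomycin 500 nM for 18 h at 37 °C, 5% CO2. Cell-free supernatant cytokines measured by CBA human inflammatory kit on a flow cytometer against recombinant standards. Reported as % of PMA/ionomycin-only release; duplicates, three experiments, three donors.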"}, "[4]": {"system": "PBMC", "experiment": "Immunomodulatory activity in human PBMCs assessed as increase in PMA/ionomycin-induced IL10 release at 20 uM incubated for 18 hrs by multiplexed cytokine assay"}, "[5]": {"target": "T2, Toll-like receptor 9 (Homo sapiens) (UniProt Q9NR96)", "T2 sequence (whole entry)": "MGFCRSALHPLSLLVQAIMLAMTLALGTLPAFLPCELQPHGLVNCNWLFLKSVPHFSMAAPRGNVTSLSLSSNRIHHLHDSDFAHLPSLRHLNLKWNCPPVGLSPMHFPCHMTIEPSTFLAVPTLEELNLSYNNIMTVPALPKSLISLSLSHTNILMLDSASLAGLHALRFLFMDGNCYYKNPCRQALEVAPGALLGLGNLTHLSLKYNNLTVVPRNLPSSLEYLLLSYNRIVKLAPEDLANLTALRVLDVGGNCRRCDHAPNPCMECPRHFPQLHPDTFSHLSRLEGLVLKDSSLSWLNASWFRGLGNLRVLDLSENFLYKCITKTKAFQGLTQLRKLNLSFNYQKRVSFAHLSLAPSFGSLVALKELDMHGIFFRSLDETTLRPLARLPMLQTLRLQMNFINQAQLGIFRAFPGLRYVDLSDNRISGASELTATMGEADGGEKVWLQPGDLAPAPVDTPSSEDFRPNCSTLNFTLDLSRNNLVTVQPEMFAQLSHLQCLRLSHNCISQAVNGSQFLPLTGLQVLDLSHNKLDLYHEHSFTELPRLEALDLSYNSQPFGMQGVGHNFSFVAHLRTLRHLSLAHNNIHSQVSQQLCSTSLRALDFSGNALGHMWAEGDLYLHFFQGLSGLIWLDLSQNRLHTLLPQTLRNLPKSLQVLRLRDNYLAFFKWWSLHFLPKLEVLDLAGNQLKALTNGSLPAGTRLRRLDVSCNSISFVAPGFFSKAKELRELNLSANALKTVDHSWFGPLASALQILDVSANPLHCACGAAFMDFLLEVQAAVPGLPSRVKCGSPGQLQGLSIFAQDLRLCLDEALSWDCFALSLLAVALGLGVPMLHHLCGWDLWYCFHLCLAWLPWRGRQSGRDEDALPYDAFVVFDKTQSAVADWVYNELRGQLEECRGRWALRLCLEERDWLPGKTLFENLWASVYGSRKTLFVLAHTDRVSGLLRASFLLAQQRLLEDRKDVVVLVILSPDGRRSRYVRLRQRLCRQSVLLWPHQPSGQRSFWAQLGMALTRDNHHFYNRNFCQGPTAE", "experiment": "Agonist activity at human TLR9 expressed in Ramos blue cells assessed as stimulation of NF-kB/AP-1 activity at 20 uM incubated for 18 hrs using quanti blue assay based SEAP reporter gene assay", "method_in_brief": "as §1"}, "[6]": {"system": "PBMC", "experiment": "Immunomodulatory activity in human PBMCs assessed as increase in PMA/ionomycin-induced IL8 release at 20 uM incubated for 4 to 40 hrs by multiplexed cytokine assay", "method_in_brief": "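PBMC time course: 20 μM compound with PMA 3.33 ng/mL and ionomycin 500 nM. Supernatants collected at 4, 18 and 40 h and cytokines read by cytometric bead array. Compared with PMA/ionomycin-only control; two independent experiments in duplicate, two donors.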"}, "[7]": {"system": "PBMC", "experiment": "Immunomodulatory activity in human PBMCs assessed as increase in PMA/ionomycin-induced IL6 release at 20 uM by multiplexed cytokine assay", "conditions": "TDE = time-dependent effect", "method_in_brief": "as §2"}, "[8]": {"system": "PBMC", "experiment": "Immunomodulatory activity in human PBMCs assessed as increase in PMA/ionomycin-induced IL-1beta release at 20 uM by multiplexed cytokine assay", "conditions": "TDE = time-dependent effect", "method_in_brief": "as §2"}, "[9]": {"system": "PBMC", "experiment": "Immunomodulatory activity in human PBMCs assessed as increase in PMA/ionomycin-induced IL6 release incubated for 18 hrs by multiplexed cytokine assay"}},
  "note": "Activity calls are given as the source filed them. The rule behind the calls is not given here.",
  "data": [
    {"smiles": "CCOC(=O)CC[C@@H](NC(=O)[C@H](C)NC(=O)CCCCN1C(=O)c2ccccc2S1(=O)=O)C(N)=O", "values": [
      {"measurement": "Activity", "setting": "[1]", "value": "inactive"},
      {"measurement": "Activity", "setting": "[2]", "value": "inactive"},
      {"measurement": "Activity", "setting": "[3]", "value": "inactive"},
      {"measurement": "Activity", "setting": "[4]", "value": "inactive"},
      {"measurement": "Activity", "setting": "[5]", "value": "inactive"}
    ]},
    {"smiles": "CCOC(=O)CC[C@@H](NC(=O)[C@H](C)NC(=O)CCCCN1C(=O)c2ccccc2S1(=O)=O)C(=O)OCC", "values": [
      {"measurement": "Activity", "setting": "[1]", "value": "inactive"},
      {"measurement": "Activity", "setting": "[2]", "value": "inactive"},
      {"measurement": "Activity", "setting": "[3]", "value": "inactive"},
      {"measurement": "Activity", "setting": "[4]", "value": "inactive"},
      {"measurement": "Activity", "setting": "[5]", "value": "inactive"}
    ]},
    {"smiles": "CCOC(=O)CC[C@@H](NC(=O)[C@H](C)NC(=O)CNC(=O)c1cc2ccccc2[nH]1)C(N)=O", "values": [
      {"measurement": "Activity", "setting": "[1]", "value": "inactive"},
      {"measurement": "Activity", "setting": "[2]", "value": "inactive"},
      {"measurement": "Activity", "setting": "[3]", "value": "inactive"},
      {"measurement": "Activity", "setting": "[4]", "value": "inactive"},
      {"measurement": "Activity", "setting": "[5]", "value": "inactive"}
    ]},
    {"smiles": "CCCCOC(=O)[C@@H](CCC(N)=O)NC(=O)[C@H](C)NC(=O)[C@@H](C)O[C@H]1[C@H](O)[C@@H](CO)OC(O)[C@@H]1NC(C)=O", "note": "(some centres not stated) [MURABUTIDE]", "values": [
      {"measurement": "Activity", "setting": "[1]", "value": "inactive"},
      {"measurement": "Activity", "setting": "[2]", "value": "inactive"},
      {"measurement": "Activity", "setting": "[6]", "value": "inactive"},
      {"measurement": "Activity", "setting": "[7]", "value": "tde"},
      {"measurement": "Activity", "setting": "[8]", "value": "tde"},
      {"measurement": "Activity", "setting": "[9]", "value": "Dose-dependent effect"},
      {"measurement": "Activity", "setting": "[3]", "value": "Active"},
      {"measurement": "Activity", "setting": "[4]", "value": "inactive"},
      {"measurement": "Activity", "setting": "[5]", "value": "inactive"}
    ]},
    {"smiles": "CCOC(=O)CC[C@@H](NC(=O)[C@H](C)NC(=O)COCCN1C(=O)c2ccccc2S1(=O)=O)C(=O)OCC", "values": [
      {"measurement": "Activity", "setting": "[1]", "value": "inactive"},
      {"measurement": "Activity", "setting": "[2]", "value": "inactive"},
      {"measurement": "Activity", "setting": "[3]", "value": "inactive"},
      {"measurement": "Activity", "setting": "[4]", "value": "inactive"},
      {"measurement": "Activity", "setting": "[5]", "value": "inactive"}
    ]},
    {"smiles": "CCOC(=O)CC[C@@H](NC(=O)[C@H](C)NC(=O)C1=C2c3ccccc3S(=O)(=O)N2CCC1)C(=O)OCC", "values": [
      {"measurement": "Activity", "setting": "[1]", "value": "inactive"},
      {"measurement": "Activity", "setting": "[2]", "value": "inactive"},
      {"measurement": "Activity", "setting": "[4]", "value": "inactive"},
      {"measurement": "Activity", "setting": "[5]", "value": "inactive"}
    ]},
    {"smiles": "CCOC(=O)CC[C@@H](NC(=O)[C@H](C)NC(=O)COCCN1C(=O)c2ccccc2S1(=O)=O)C(N)=O", "values": [
      {"measurement": "Activity", "setting": "[1]", "value": "inactive"},
      {"measurement": "Activity", "setting": "[2]", "value": "inactive"},
      {"measurement": "Activity", "setting": "[3]", "value": "inactive"},
      {"measurement": "Activity", "setting": "[4]", "value": "inactive"},
      {"measurement": "Activity", "setting": "[5]", "value": "inactive"}
    ]},
    {"smiles": "CCOC(=O)CC[C@@H](NC(=O)[C@H](C)NC(=O)CNC(=O)c1cc2ccccc2[nH]1)C(=O)OCC", "values": [
      {"measurement": "Activity", "setting": "[1]", "value": "inactive"},
      {"measurement": "Activity", "setting": "[2]", "value": "inactive"},
      {"measurement": "Activity", "setting": "[6]", "value": "inactive"},
      {"measurement": "Activity", "setting": "[7]", "value": "tde"},
      {"measurement": "Activity", "setting": "[8]", "value": "tde"},
      {"measurement": "Activity", "setting": "[9]", "value": "Dose-dependent effect"},
      {"measurement": "Activity", "setting": "[3]", "value": "Active"},
      {"measurement": "Activity", "setting": "[4]", "value": "inactive"},
      {"measurement": "Activity", "setting": "[5]", "value": "inactive"}
    ]}
  ]
}
